# From ChEMBL document CHEMBL5649170, “Sustained microglial depletion with CSF1R inhibitor impairs parenchymal plaque development in an Alzheimer's disease model” (Nat Commun, 2019)
# pIC50: −log10 of the molar value. Calls of active or inactive are those of the source. The calls are words filed in the database; no cut-off is given here.
# What was measured:
# Mus musculus [1] = assay: Antialzheimer activity in 5XFAD mouse assessed as appearance of CAA in […] cortex at 600 ppm administered as rodent chow starting from 1.5 months and measured after 5 months by immunolabeling based confocal microscopic analysis; format: functional, organism-based; settings: route po, time 3.5 months
# Method in brief: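 5xFAD mice fed PLX3397 at 600 ppm in AIN-76A chow from 1.5 to 5 months of age; brain sections stained with Thio-S and immunolabeled for IBA1, imaged by confocal microscopy for vascular Thio-S deposits.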
# Aurora kinase B = Aurora kinase B (Homo sapiens, UniProt Q96GD4); assay: Inhibition of AURKB (unknown origin)
# Aurora kinase B, sequence (Q96GD4 whole entry): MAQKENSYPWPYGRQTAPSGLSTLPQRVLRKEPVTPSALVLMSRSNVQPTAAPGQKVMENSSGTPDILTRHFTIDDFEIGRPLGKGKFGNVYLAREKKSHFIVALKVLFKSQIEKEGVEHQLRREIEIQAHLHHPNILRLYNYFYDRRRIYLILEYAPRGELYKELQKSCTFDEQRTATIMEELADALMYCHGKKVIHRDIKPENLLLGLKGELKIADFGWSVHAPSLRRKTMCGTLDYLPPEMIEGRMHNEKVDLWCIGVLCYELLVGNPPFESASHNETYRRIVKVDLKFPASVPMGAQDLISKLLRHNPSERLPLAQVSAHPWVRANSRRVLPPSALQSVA
# [2] = biological target: Calcium/calmodulin-dependent protein kinase type 1D (Homo sapiens, UniProt Q8IU85); assay: Inhibition of CAMK1D (unknown origin)
# Calcium/calmodulin-dependent protein kinase type 1D, sequence (Q8IU85 whole entry): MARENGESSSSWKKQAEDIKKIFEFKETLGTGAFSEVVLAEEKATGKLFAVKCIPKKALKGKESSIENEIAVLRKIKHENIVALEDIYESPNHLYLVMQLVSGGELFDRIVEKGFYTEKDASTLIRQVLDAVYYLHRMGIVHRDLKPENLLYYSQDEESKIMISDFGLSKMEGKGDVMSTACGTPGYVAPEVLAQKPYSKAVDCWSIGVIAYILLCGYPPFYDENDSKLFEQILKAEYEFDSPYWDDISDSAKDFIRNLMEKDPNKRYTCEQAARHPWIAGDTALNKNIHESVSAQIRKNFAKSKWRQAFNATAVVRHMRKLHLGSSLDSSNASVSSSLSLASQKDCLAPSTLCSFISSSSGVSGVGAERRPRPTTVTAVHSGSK
# Ephrin type-A receptor 1 = Ephrin type-A receptor 1 (Homo sapiens, UniProt P21709); assay: Inhibition of EPHA1 (unknown origin)
# Ephrin type-A receptor 1, sequence (P21709 whole entry): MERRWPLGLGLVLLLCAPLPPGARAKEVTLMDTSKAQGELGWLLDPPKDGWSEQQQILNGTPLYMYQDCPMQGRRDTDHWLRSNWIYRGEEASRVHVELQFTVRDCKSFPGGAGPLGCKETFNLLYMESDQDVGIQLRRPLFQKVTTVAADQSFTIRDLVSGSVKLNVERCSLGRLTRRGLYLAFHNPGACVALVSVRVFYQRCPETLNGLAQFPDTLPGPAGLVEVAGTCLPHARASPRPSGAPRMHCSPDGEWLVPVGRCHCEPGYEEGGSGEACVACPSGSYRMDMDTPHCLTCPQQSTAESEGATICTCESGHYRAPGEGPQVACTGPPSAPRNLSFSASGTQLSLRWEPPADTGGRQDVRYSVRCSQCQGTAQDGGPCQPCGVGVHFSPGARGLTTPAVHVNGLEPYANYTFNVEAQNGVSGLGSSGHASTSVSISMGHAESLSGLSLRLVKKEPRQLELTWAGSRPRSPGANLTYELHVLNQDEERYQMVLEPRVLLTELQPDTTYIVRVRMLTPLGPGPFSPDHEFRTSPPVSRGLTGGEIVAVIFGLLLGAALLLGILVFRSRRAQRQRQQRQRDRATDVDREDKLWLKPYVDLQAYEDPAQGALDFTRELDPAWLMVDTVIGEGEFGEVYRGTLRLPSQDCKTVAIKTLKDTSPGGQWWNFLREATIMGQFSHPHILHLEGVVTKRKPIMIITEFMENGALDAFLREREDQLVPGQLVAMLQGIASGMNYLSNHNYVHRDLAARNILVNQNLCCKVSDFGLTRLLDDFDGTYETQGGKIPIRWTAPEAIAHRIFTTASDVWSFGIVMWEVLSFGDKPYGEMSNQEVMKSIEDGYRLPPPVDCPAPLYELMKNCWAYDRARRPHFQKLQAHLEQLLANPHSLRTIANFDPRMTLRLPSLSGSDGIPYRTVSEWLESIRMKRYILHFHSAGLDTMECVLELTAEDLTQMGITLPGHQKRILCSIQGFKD
# Ephrin type-B receptor 1 = Ephrin type-B receptor 1 (Homo sapiens, UniProt P54762); assay: Inhibition of EPHB1 (unknown origin)
# Ephrin type-B receptor 1, sequence (P54762 whole entry): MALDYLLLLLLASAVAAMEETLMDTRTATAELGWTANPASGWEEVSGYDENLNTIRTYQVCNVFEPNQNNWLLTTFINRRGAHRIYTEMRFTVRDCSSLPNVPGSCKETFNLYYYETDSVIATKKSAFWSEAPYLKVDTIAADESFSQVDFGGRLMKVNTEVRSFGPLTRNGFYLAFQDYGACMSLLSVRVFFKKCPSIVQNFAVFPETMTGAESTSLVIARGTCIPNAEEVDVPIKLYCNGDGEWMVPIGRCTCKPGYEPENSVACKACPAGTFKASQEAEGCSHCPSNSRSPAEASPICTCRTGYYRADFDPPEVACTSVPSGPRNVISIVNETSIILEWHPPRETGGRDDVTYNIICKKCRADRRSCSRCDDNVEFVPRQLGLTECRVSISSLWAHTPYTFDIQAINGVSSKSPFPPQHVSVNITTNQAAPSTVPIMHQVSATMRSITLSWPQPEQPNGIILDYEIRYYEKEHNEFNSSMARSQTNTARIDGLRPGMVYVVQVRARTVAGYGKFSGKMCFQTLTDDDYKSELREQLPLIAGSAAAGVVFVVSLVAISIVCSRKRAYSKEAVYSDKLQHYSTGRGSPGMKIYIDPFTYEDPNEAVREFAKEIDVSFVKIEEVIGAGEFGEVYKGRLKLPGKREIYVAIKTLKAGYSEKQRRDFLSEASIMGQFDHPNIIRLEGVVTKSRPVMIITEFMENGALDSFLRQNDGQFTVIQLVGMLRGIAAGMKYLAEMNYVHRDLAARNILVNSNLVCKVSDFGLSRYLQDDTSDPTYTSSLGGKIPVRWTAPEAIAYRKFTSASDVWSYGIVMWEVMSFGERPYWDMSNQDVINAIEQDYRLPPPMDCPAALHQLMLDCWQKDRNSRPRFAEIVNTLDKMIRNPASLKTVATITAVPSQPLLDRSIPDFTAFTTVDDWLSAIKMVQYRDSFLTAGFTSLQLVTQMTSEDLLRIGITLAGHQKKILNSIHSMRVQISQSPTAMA
# [3] = biological target: Receptor tyrosine-protein kinase erbB-4 (Homo sapiens, UniProt Q15303); assay: Inhibition of ERBB4 (unknown origin)
# Receptor tyrosine-protein kinase erbB-4, sequence (Q15303 whole entry): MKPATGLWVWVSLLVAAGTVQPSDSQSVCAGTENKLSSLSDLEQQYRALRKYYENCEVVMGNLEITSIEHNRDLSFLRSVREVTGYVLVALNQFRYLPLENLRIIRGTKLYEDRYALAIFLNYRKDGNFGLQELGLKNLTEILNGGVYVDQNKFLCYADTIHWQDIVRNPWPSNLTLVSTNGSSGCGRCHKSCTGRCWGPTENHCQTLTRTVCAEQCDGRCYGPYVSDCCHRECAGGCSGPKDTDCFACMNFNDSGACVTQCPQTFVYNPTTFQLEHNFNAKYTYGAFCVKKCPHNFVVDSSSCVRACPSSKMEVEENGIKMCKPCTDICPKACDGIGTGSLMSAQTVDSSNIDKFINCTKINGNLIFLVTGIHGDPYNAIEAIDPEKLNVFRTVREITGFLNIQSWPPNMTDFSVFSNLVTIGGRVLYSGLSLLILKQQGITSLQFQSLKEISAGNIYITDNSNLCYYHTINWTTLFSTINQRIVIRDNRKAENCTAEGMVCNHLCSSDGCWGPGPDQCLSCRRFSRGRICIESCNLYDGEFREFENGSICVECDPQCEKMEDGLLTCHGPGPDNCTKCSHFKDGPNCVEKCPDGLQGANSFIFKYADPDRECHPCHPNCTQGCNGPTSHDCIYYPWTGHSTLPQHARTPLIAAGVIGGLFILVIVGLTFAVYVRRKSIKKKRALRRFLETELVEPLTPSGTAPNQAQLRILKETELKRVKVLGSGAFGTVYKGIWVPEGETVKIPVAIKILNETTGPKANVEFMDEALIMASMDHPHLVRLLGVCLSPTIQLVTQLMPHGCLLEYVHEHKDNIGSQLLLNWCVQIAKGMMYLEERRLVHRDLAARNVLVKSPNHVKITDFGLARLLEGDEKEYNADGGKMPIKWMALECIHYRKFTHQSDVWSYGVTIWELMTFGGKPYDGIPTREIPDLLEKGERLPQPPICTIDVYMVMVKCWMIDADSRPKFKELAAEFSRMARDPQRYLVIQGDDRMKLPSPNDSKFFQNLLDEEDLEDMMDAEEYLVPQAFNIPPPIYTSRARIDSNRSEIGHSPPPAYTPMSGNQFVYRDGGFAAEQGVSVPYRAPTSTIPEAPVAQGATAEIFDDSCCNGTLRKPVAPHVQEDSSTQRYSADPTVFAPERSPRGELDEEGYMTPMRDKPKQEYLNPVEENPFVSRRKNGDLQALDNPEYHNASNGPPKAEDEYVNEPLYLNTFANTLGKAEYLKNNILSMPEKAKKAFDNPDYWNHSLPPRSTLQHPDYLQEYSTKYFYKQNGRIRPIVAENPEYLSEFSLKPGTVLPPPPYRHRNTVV
# [4] = biological target: Serine/threonine-protein kinase PAK 6 (Homo sapiens, UniProt Q9NQU5); assay: Inhibition of PAK6 (unknown origin)
# Serine/threonine-protein kinase PAK 6, sequence (Q9NQU5 whole entry): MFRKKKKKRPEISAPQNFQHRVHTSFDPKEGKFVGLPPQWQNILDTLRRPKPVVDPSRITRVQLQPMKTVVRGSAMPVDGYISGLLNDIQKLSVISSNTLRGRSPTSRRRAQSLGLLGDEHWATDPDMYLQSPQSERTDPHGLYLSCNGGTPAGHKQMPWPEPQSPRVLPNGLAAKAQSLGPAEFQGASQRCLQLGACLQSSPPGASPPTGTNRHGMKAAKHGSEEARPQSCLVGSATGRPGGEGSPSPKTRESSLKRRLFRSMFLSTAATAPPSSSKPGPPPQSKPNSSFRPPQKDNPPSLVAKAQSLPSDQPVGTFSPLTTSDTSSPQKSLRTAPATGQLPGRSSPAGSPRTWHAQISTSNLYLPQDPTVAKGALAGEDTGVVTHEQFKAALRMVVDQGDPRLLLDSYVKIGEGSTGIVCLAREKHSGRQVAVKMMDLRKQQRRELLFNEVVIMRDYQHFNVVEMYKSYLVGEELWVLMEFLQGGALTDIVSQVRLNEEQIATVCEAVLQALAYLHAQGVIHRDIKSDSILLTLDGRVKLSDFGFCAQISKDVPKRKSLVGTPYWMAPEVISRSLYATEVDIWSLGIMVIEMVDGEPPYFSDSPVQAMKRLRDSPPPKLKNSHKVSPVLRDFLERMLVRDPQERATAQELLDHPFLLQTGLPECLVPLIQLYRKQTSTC
# [5] = biological target: cAMP-dependent protein kinase catalytic subunit alpha (Homo sapiens, UniProt P17612); assay: Inhibition of PRKACA (unknown origin)
# Sphingosine kinase 1 = Sphingosine kinase 1 (Homo sapiens, UniProt Q9NYA1); assay: Inhibition of SPHK1 (unknown origin)
# Sphingosine kinase 1, sequence (Q9NYA1 whole entry): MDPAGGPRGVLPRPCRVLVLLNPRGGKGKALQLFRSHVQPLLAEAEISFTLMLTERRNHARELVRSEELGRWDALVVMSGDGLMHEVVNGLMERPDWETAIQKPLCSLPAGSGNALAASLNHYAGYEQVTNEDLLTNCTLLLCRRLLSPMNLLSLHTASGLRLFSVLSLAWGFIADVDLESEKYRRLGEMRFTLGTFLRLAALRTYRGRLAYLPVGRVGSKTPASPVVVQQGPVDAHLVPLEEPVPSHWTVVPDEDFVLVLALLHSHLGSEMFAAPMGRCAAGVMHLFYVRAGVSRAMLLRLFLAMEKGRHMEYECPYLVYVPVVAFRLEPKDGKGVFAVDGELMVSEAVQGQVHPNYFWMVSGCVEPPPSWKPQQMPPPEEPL
# [6] = AUC (0 to infinity) in monkey at 1.35 mg/kg, iv administered as single dose; format: ADME, organism-based, Macaca mulatta; settings: rhesus monkey, in vivo
# [7] = Half-life in dog at 1.00 mg/kg, iv administered as single dose; format: ADME, organism-based, Canis lupus familiaris; settings: in vivo
# [8] = Cmax in female rat at 45 mg/kg, po administered as single dose via gavage; format: ADME, organism-based; settings: in vivo
# [9] = AUC (0 to 24 hrs) in 5XFAD mouse brain at 1200 ppm administered as rodent chow for 180 days; format: ADME, tissue-based; settings: route po, time 180 day
# Mus musculus [10] = assay: Antialzheimer activity in wildtype mouse assessed as number of Iba positive cells per FOV in […] cortex at 1200 ppm administered as rodent chow starting from 1.5 months and measured after 7 months (reference value: 322 to 632); format: functional; settings: route po, time 5.5 months, 4015 h
# Mus musculus [11] = assay: Antialzheimer activity in 5XFAD mouse assessed as time in platform zone at 1200 ppm administered as rodent chow for 10 to 24 weeks by Morris water maze test (reference value: 0 to 27 sec); format: functional; settings: route po, time 10-24 weeks
# Method in brief: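 Morris water maze: a circular pool was filled with opaque water (white paint added), and mice were given four trials per acquisition day. Twenty-four hours after the last acquisition day, the platform was removed for a 60 s probe trial. Mice had been on 1200 ppm PLX5622 or control chow for 10 or 24 weeks from 1.5 months of age.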
# Mus musculus [12] = assay: Antialzheimer activity in 5XFAD mouse assessed as number of entries to perimeter zone at 1200 ppm administered as rodent chow for 10 to 24 weeks by Open field test (reference value: 22 to 55); format: functional; settings: route po, time 10-24 weeks
# Mus musculus [13] = assay: Antialzheimer activity in 5XFAD mouse assessed as amyloidbeta40 level in detergent insoluble thalamus fraction measured per microgram protein at 1200 ppm administered as rodent chow starting from 1.5 months and measured after 7 months by ELISA (reference value: 57.876 to 502395 pg); format: functional; settings: route po, time 5.5 months, 4015 h
# Method in brief: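 PLX5622 at 1200 ppm in chow given to 5xFAD mice from 1.5 months to 4 or 7 months of age; cortex and thalamus homogenized in TPER (detergent-soluble), pellets re-homogenized in 70% formic acid and spun 100,000 g, 1 h, 4 °C (insoluble); protein by Bradford/Lowry; Aβ species measured by Meso Scale electrochemiluminescence immunoassay, normalized to protein; n = 7–8 per group at 7 months.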
# Mus musculus [14] = assay: Antialzheimer activity in 5XFAD mouse assessed as average diameter of claudin-5 blood vessels in Thio-S positive retro spinal cortex at 1200 ppm administered as rodent chow starting from 1.5 months and measured after 4 months by immunolabeling analysis; format: functional; settings: route po, time 2.5 months, 1825 h
# Mus musculus [15] = assay: Antialzheimer activity in 5XFAD mouse assessed as percent change in claudin-5 intensity of Thio-S negative retro spinal cortex at 1200 ppm administered as rodent chow starting from 1.5 months and measured after 4 months by immunolabeling analysis relative to control; format: functional; settings: route po, time 2.5 months, 1825 h
# [16] = Effect on Hexb gene expression in wild type mouse hippocampus at 1200 ppm administered as rodent chow starting from 1.5 months and measured after 7 months by RNA-Seq analysis (reference value: 42.233 to 43.921 RPKM); format: functional; settings: route po, time 5.5 months, 4015 h
# [17] = Effect on Siglech gene expression in 5XFAD mouse hippocampus at 1200 ppm administered as rodent chow starting from 1.5 months and measured after 7 months by RNA-Seq analysis (reference value: 5.386 to 6.928 RPKM); format: functional; settings: route po, time 5.5 months, 4015 h
# [18] = Effect on Clec7a gene expression in wild type mouse cortex at 1200 ppm administered as rodent chow starting from 1.5 months and measured after 7 months by RNA-Seq analysis (reference value: 0 to 0.413 RPKM); format: functional; settings: route po, time 5.5 months, 4015 h
# Method in brief: (§1)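 WT and 5xFAD mice were treated with 1200 ppm PLX5622 chow or control chow from 1.5 to 7 months of age. Brains were microdissected into cortex, hippocampus and thalamus, and RNA was extracted from tissue powder. Whole-transcriptome RNA-Seq libraries were sequenced, with n = 4 per group per region (48 samples).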
# [19] = Effect on Cst7 gene expression in 5XFAD mouse cortex at 1200 ppm administered as rodent chow starting from 1.5 months and measured after 7 months by RNA-Seq analysis (reference value: 9.853 to 27.586 RPKM); format: functional; settings: route po, time 5.5 months, 4015 h
# [20] = Effect on Pcdhac1 gene expression in wildtype mouse hippocampus assessed as percent change in Reads Per kilo base per Million mapped reads at 1200 ppm administered as rodent chow starting from 1.5 months and measured after 7 months by RNA-Seq analysis (reference value: 88.246 to 122.665 %); format: functional; settings: route po, time 5.5 months, 4015 h
# [21] = Effect on Nos1ap gene expression in wildtype mouse hippocampus assessed as percent change in Reads Per kilo base per Million mapped reads at 1200 ppm administered as rodent chow starting from 1.5 months and measured after 7 months by RNA-Seq analysis (reference value: 90.677 to 108.278 %); format: functional; settings: route po, time 5.5 months, 4015 h
# [22] = Effect on Chrm3 gene expression in wildtype mouse hippocampus assessed as percent change in Reads Per kilo base per Million mapped reads at 1200 ppm administered as rodent chow starting from 1.5 months and measured after 7 months by RNA-Seq analysis (reference value: 85.337 to 114.189 %); format: functional; settings: route po, time 5.5 months, 4015 h; method in brief: as §1
# Mus musculus [23] = assay: Prevention of immune pathway related gene upregulation in 5XFAD mouse hippocampus assessed as percent change in Reads Per kilo base per Million mapped reads at 1200 ppm administered as rodent chow starting from 1.5 months and measured after 7 months by GO enrichment analysis; format: functional, tissue-based; settings: route po, time 5.5 months
# Mus musculus [24] = assay: Prevention of Gabrb2 gene downregulation in 5XFAD mouse hippocampus at 1200 ppm administered as rodent chow starting from 1.5 months and measured after 7 months by Nanostring analysis; format: functional, tissue-based; settings: route po, time 5.5 months
smiles,measurement,setting,value
FC(F)(F)c1ccc(CNc2ccc(Cc3c[nH]c4ncc(Cl)cc34)cn2)cn1 [PEXIDARTINIB],Activity,Mus musculus [1],Active
COc1ncc(F)cc1CNc1ccc(Cc2c[nH]c3ncc(C)cc23)c(F)n1 [PLX-5622],pIC50,Aurora kinase B,< 6.00
same,pIC50,[2],< 6.00
same,pIC50,Ephrin type-A receptor 1,< 6.00
same,pIC50,Ephrin type-B receptor 1,< 6.00
same,pIC50,[3],< 6.00
same,pIC50,[4],< 6.00
same,pIC50,[5],< 6.00
same,pIC50,Sphingosine kinase 1,< 6.00
same,AUC(0-inf),[6],2100 ng·h/mL
same,half-life,[7],15 h
same,Cmax,[8],15600 ng/mL
same,AUC at 4320 h,[9],57300 ng·h/mL
same,Activity,Mus musculus [10],0
same,Time,Mus musculus [11],0 s
same,Activity,Mus musculus [12],7
same,Activity,Mus musculus [13],100.854 pg
same,Activity,Mus musculus [14],4.447 um
same,Activity,Mus musculus [15],70.238%
same,Activity,[16],10.009 RPKM
same,Activity,[17],0.195 RPKM
same,Activity,[18],0 RPKM
same,Activity,[19],0.887 RPKM
same,Activity,[20],63.951%
same,Activity,[21],78.494%
same,Activity,[22],79.458%
same,Activity,Mus musculus [23],Active
same,Activity,Mus musculus [24],Active
